In ChEMBL document CHEMBL5380775, “Visible-Light-Controlled Histone Deacetylase Inhibitors for Targeted Cancer Therapy” (J Med Chem, 2023):
Activity calls are given as the source filed them. The rule behind the calls is not given here.

How the values were obtained:
[1] = Stability of compound in DMSO assessed as half life at 25 to 50 uM in presence of illumination with 380 to 550 nm light; assay type: physicochemical; conditions: dose 25-50 µM
In short: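 Solutions of 25–50 μM in DMSO illuminated 2 min at the cis-forming wavelength. Absorbance then followed at fixed intervals in the dark at room temperature, at the wavelength of largest isomer difference. Half-life from an exponential-decay fit.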

Histone deacetylase 1 [2] = molecular target: T1, Histone deacetylase 1 (Homo sapiens, UniProt Q13547); assay: Inhibition of human recombinant HDAC1 using Boc-Lys(Ac)-AMC as substrate incubated for 1 hrs in presence of illumination with 420 nm light by fluorescence based assay
T1 sequence (Q13547 whole entry): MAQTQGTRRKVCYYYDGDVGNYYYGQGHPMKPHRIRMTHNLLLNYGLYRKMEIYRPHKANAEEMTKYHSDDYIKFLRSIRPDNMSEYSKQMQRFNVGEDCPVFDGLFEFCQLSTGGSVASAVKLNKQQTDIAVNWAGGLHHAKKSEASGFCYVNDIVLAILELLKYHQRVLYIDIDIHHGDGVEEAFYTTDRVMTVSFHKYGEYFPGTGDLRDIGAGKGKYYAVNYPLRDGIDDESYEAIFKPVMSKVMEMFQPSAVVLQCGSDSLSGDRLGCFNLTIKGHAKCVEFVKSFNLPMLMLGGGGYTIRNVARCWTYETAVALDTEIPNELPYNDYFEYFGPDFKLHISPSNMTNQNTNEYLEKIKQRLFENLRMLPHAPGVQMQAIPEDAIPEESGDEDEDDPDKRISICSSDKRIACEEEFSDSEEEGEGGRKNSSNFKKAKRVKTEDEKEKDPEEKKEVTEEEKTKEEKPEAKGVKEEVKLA

HT-29 [3] = assay: Cytotoxicity against human HT-29 cells assessed as reduction in cell viability at 50 uM incubated for 48 hrs in dark condition by MTS assay; assay type: functional, cell-based
In short: (§1)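 HT29 and MCF7 cells in DMEM with 10% FBS, seeded at 1 × 10⁴ cells/well; compound added 24 h later. Dark stocks heated to 60 or 80 °C; light stocks preilluminated 3 min at 380 or 550 nm. Tested at 50 μM, final DMSO 0.5%, for 48 h. MTS read 2 h at 37 °C, absorbance 490 nm; viability as % of nontreated cells.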

KG-1 [4] = assay: Cytotoxicity against human KG-1 cells assessed as reduction in cell viability at 50 uM incubated for 48 hrs in presence of illumination with 550 nm light by celltiter glo assay; assay type: functional, cell-based
In short: (§2)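 KG1 suspension cells grown in IMDM with 20% FBS, 1 × 10⁴ cells/well. Dark stocks heated to 60 or 80 °C; light stocks preilluminated 3 min at 380 or 550 nm. Exposure 50 μM for 48 h. CellTiter-Glo added, 10 min at room temperature, luminescence read; % of nontreated cells.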

KG-1 [5] = assay: Cytotoxicity against human KG-1 cells assessed as reduction in cell viability at 50 uM incubated for 48 hrs in presence of illumination with 380 nm light by celltiter glo assay; assay type: functional, cell-based; in short: as §2
MCF7 [6] = assay: Cytotoxicity against human MCF7 cells assessed as reduction in cell viability at 50 uM incubated for 48 hrs in presence of illumination with 380 nm light by MTS assay; assay type: functional, cell-based; in short: as §1
MCF7 [7] = assay: Cytotoxicity against human MCF7 cells assessed as reduction in cell viability at 50 uM incubated for 48 hrs in presence of illumination with 550 nm light by MTS assay; assay type: functional, cell-based; in short: as §1
KG-1 [8] = assay: Cytotoxicity against human KG-1 cells assessed as reduction in cell viability at 50 uM incubated for 48 hrs in dark condition by celltiter glo assay; assay type: functional, cell-based; in short: as §2
[9] = Stability of the compound assessed as half life in DMEM by HPLC analysis; assay type: physicochemical
In short: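 10 mM DMSO stock illuminated 2 min (LED array plate at maximum power, e.g. 380 nm at 11 mW/cm²), then diluted to 10 μM in DMEM with 0.1% DMSO. Kept at 37 °C in an incubator in the dark; samples taken at fixed intervals and analysed by HPLC. Cis thermal half-life obtained by fitting the decay to an exponential function.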

HT-29 [10] = assay: Cytotoxicity against human HT-29 cells assessed as reduction in cell viability at 50 uM incubated for 48 hrs in presence of illumination with 380 nm light by MTS assay; assay type: functional, cell-based; in short: as §1
HeLa [11] = assay: Anticancer activity against human HeLa cells assessed as reduction in cell viability upto 100 uM incubated for 48 hrs in dark by MTS assay; assay type: functional, cell-based
In short: (§3)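 HeLa cells in DMEM with 10% FBS, seeded at 5 × 10³ cells/well 24 h before treatment. Dark stocks heated to 60 or 80 °C. Light stocks preilluminated 3 min at 380 nm (11 mW/cm²). Stocks diluted in DMEM to 20× final, final DMSO 0.5%. Exposure 24 or 48 h. MTS read 2 h at 37 °C, absorbance 490 nm; % of nontreated cells.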

[12] = molecular target: Histone deacetylase (Homo sapiens) (UniProt Q13547+O15379+Q9UBN7+Q92769+Q9UQL6+Q8WUI4+Q9BY41+Q96DB2+P56524+Q9UKV0+Q969S8); assay: Inhibition of HDAC in human HeLa cells at 50 uM incubated for 3 hrs by fluorescence based analysis; assay type: cell-based
In short: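 Live-cell HDAC assay: HeLa in DMEM/10% FBS, 15 × 10³ cells/well, seeded 24 h before. Compound added at 50 μM final, either heat-relaxed to trans (60 or 80 °C, dark) or LED-illuminated 3 min. Boc-Lys(Ac)-AMC substrate at 100 μM final, 3 h at 37 °C. […] Fluorescence ex 380/em 460 nm. Activity as % of untreated cells after no-substrate blank subtraction.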

HT-29 [13] = assay: Cytotoxicity against human HT-29 cells assessed as reduction in cell viability at 50 uM incubated for 48 hrs in presence of illumination with 550 nm light by MTS assay; assay type: functional, cell-based; in short: as §1
MCF7 [14] = assay: Cytotoxicity against human MCF7 cells assessed as reduction in cell viability at 50 uM incubated for 48 hrs in dark condition by MTS assay; assay type: functional, cell-based; in short: as §1
HeLa [15] = assay: Anticancer activity against human HeLa cells assessed as inhibition of cell growth incubated for 48 hrs in dark by MTS assay; assay type: functional, cell-based; in short: as §3
[16] = Stability of the compound assessed as half life in buffer; assay type: physicochemical
Histone deacetylase 1 [17] = molecular target: T1, Histone deacetylase 1; assay: Inhibition of human recombinant HDAC1 using Boc-Lys(Ac)-AMC as substrate at 0.003 to 10 uM incubated for 1 hrs in dark by fluorescence based assay; conditions: dose 0.003-10 µM
In short: (§4)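 Recombinant human HDAC1 at 8 ng/well with Boc-Lys(Ac)-AMC 15 μM in Tris buffer pH 8 with 0.1 mg/mL BSA. Compound 10 μM to 3 nM, 1 h at room temperature. Dark: stocks heated to 60 or 80 °C. Light: stocks preilluminated 3 min, then continuous 550 nm at 6 mW/cm². […] Fluorescence ex 380/em 460 nm, blank-subtracted.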

Histone deacetylase 1 [18] = molecular target: T1, Histone deacetylase 1; assay: Inhibition of human recombinant HDAC1 using Boc-Lys(Ac)-AMC as substrate at 0.003 to 10 uM incubated for 1 hrs in presence of illumination with 550 nm light by fluorescence based assay; conditions: dose 0.003-10 µM; in short: as §4
Histone deacetylase 1 [19] = molecular target: T1, Histone deacetylase 1; assay: Inhibition of human recombinant HDAC1 using Boc-Lys(Ac)-AMC as substrate incubated for 1 hrs in presence of illumination with 550 nm light by fluorescence based assay
Histone deacetylase 1 [20] = molecular target: T1, Histone deacetylase 1; assay: Inhibition of human recombinant HDAC1 using Boc-Lys(Ac)-AMC as substrate incubated for 1 hrs in dark by fluorescence based assay
HeLa [21] = assay: Anticancer activity against human HeLa cells assessed as inhibition of cell growth incubated for 48 hrs in presence of illumination with 380 nm light by MTS assay; assay type: functional, cell-based; in short: as §3
HeLa [22] = assay: Anticancer activity against human HeLa cells assessed as inhibition of cell growth incubated for 24 hrs in dark condition by MTS assay; assay type: functional, cell-based; in short: as §3
Histone deacetylase 1 [23] = molecular target: T1, Histone deacetylase 1; assay: Inhibition of human recombinant HDAC1 using Boc-Lys(Ac)-AMC as substrate incubated for 1 hrs in presence of illumination with 380 nm light by fluorescence based assay
[24] = in the assay text read “380 nm light” for “550 nm light”

CN(C)c1ccc(/N=N/c2ccc(C(=O)Nc3ccccc3N)cc2)cc1
half-life at up to 50 µM [1]: 0.0717 h

CN(C)c1cc(Cl)c(/N=N/c2c(Cl)cc(/C=C/C(=O)Nc3ccccc3N)cc2Cl)c(Cl)c1
half-life at up to 50 µM [1]: 0.135 h
IC50 (Histone deacetylase 1 [2]): 5000 nM

COc1ccc(/N=N/c2ccc(/C=C/C(=O)Nc3ccccc3N)cc2)cc1
Activity (HT-29 [3]): inactive
Activity (KG-1 [4]): Active
Activity (KG-1 [5]): Active
Activity (MCF7 [6]): Active
half-life at up to 50 µM [1]: 3.1 h
Activity (MCF7 [7]): Active
Activity (KG-1 [8]): inactive
half-life [9]: 0.667 h
Activity (HT-29 [10]): Active
Activity (HeLa [11]): inactive
inhibition [12]: Active
Activity (HT-29 [13]; [24]): Active
Activity (MCF7 [14]): inactive

COc1cc(F)c(/N=N/c2c(F)cc(/C=C/C(=O)Nc3ccccc3N)cc2F)c(F)c1
Activity (HT-29 [3]): inactive
inhibition (HeLa [15]): inactive
Activity (KG-1 [4]): Active
Activity (KG-1 [5]): Active
Activity (MCF7 [6]): Active
half-life at up to 50 µM [1]: 223 h
Activity (MCF7 [7]): Active
Activity (KG-1 [8]): inactive
Activity (HT-29 [10]): Active
inhibition [12]: Active
Activity (HT-29 [13]): Active
Activity (MCF7 [14]): inactive

COc1ccc(/N=N/c2ccc(/C=C/C(=O)NO)cc2)cc1
half-life at up to 50 µM [1]: 2.7 h
half-life [16]: 2.7 h

COc1ccc(/N=N/c2ccc(C(=O)Nc3ccccc3N)cc2)cc1
inhibition (HeLa [15]): inactive
half-life at up to 50 µM [1]: 20.8 h

COc1cc(F)c(/N=N/c2c(F)cc(C(=O)Nc3ccccc3N)cc2F)c(F)c1
Activity (HT-29 [3]): inactive
Activity (KG-1 [4]): Active
Activity (KG-1 [5]): Active
Activity (MCF7 [6]): Active
half-life at up to 50 µM [1]: 1010 h
Activity (MCF7 [7]): Active
Activity (KG-1 [8]): inactive
half-life [9]: 113 h
Activity (HT-29 [10]): Active
inhibition [12]: Active
Activity (HT-29 [13]): Active
Activity (MCF7 [14]): inactive

COc1cc(Cl)c(/N=N/c2c(Cl)cc(C(=O)Nc3ccccc3N)cc2Cl)c(Cl)c1
half-life at up to 50 µM [1]: 8.3 h
inhibition (Histone deacetylase 1 [17]): inactive
inhibition (Histone deacetylase 1 [18]): inactive
inhibition (Histone deacetylase 1 [19]): inactive
inhibition (Histone deacetylase 1 [20]): inactive

CN(C)c1cc(F)c(/N=N/c2c(F)cc(/C=C/C(=O)Nc3ccccc3N)cc2F)c(F)c1
half-life at up to 50 µM [1]: 5.4 h
inhibition (Histone deacetylase 1 [17]): inactive
IC50 (Histone deacetylase 1 [2]): 1200 nM

COc1ccc(/N=N/c2ccc(CCC(=O)Nc3ccccc3N)cc2)cc1
inhibition (HeLa [15]): inactive
Activity (HeLa [21]): inactive
half-life at up to 50 µM [1]: 20.1 h

COc1ccc(/N=N/c2ccc(/C=C/C(=O)Nc3ccccc3N)cc2Cl)c(Cl)c1
inhibition (HeLa [15]): inactive
inhibition (HeLa [21]): inactive
half-life at up to 50 µM [1]: 4.3 h

COc1cc(F)c(/N=N/c2c(F)cc(/C=C/C(=O)NO)cc2F)c(F)c1
half-life at up to 50 µM [1]: 218 h

COc1cc(F)c(/N=N/c2c(F)cc(/C=C/C(=O)Nc3ccccc3N)cc2Cl)c(Cl)c1
Activity (HT-29 [3]): inactive
inhibition (HeLa [15]): inactive
Activity (KG-1 [4]): Active
Activity (KG-1 [5]): Active
Activity (MCF7 [6]): Active
half-life at up to 50 µM [1]: 178 h
Activity (MCF7 [7]): Active
Activity (KG-1 [8]): inactive
Activity (HT-29 [10]): Active
inhibition [12]: Active
Activity (HT-29 [13]): Active
Activity (MCF7 [14]): inactive

COc1cc(Cl)c(/N=N/c2c(Cl)cc(/C=C/C(=O)Nc3ccccc3N)cc2Cl)c(Cl)c1
half-life at up to 50 µM [1]: 13.8 h
inhibition (Histone deacetylase 1 [17]): inactive

COc1ccc(/N=N/c2ccc(C(=O)NO)cc2)cc1
half-life at up to 50 µM [1]: 18.7 h

COc1ccc(/N=N/c2ccc(/C=C/C(=O)Nc3cc(-c4cccs4)ccc3N)cc2)cc1
Activity (HT-29 [3]): inactive
Activity (KG-1 [4]): Active
Activity (KG-1 [5]): Active
Activity (MCF7 [6]): Active
half-life at up to 50 µM [1]: 4.5 h
Activity (MCF7 [7]): Active
Activity (KG-1 [8]): inactive
Activity (HT-29 [10]): Active
Activity (HeLa [11]): inactive
inhibition [12]: Active
inhibition (HeLa [22]): inactive
Activity (HT-29 [13]; [24]): Active
Activity (MCF7 [14]): inactive

COc1ccc(/N=N/c2ccc(/C=C/C(=O)Nc3ccccc3N)cc2F)c(F)c1
inhibition (HeLa [15]): inactive
inhibition (HeLa [21]): inactive
half-life at up to 50 µM [1]: 9.9 h
IC50 (Histone deacetylase 1 [23]): 460 nM
